ADAM17 inh: inhibitors of human ADAM17; P78536; recombinant ADAM17, EDANS/DABCYL FRET peptide cleavage; inhibition, % at 6.95 µM; 370,000 compounds, 0.83% hits; AID 720648;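 active = inhibition above the mean of compounds lying between control limits plus 3 SD, set per campaign, cut at about 8.5% in these data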
NRP1-CendR mod: modulators of CendR peptide binding to human neuropilin-1. O14786. FAM-RPARPAR peptide binding to NRP-1, fluorescence polarization. inhibition, % at 25 µM. 360,000 compounds, 0.85% hits. AID 602438;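 active = inhibition or corrected inhibition above about 18%, plus a signal ratio from 0.5 to 1.5, limit read from the data, passing the limit was not always enough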
ADAM10 inh: ADAM10 inhibition, QFRET primary screen | O14672 | recombinant ADAM10, EDANS/DABCYL FRET peptide cleavage, 3 h | inhibition, % at 7 µM | 370,000 compounds, 0.62% hits | AID 720582;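 active = inhibition above a per-campaign cutoff equal to the mean of compounds falling between control-based bounds plus 3 SD, cut at about 20% in these data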
FAS-TE inh: blocks the thioesterase domain of human fatty acid synthase; recombinant FAS-TE, OMFH fluorogenic substrate, fluorescence endpoint; inhibition, % at 15 µM; 360,000 compounds, 0.67% hits; AID 602261;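 active = compounds whose normalised, plate-corrected inhibition of enzyme fluorescence in the single-dose primary screen is 50% or more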
Target sequence (P49327 whole entry, looked up, the tested form may be a part): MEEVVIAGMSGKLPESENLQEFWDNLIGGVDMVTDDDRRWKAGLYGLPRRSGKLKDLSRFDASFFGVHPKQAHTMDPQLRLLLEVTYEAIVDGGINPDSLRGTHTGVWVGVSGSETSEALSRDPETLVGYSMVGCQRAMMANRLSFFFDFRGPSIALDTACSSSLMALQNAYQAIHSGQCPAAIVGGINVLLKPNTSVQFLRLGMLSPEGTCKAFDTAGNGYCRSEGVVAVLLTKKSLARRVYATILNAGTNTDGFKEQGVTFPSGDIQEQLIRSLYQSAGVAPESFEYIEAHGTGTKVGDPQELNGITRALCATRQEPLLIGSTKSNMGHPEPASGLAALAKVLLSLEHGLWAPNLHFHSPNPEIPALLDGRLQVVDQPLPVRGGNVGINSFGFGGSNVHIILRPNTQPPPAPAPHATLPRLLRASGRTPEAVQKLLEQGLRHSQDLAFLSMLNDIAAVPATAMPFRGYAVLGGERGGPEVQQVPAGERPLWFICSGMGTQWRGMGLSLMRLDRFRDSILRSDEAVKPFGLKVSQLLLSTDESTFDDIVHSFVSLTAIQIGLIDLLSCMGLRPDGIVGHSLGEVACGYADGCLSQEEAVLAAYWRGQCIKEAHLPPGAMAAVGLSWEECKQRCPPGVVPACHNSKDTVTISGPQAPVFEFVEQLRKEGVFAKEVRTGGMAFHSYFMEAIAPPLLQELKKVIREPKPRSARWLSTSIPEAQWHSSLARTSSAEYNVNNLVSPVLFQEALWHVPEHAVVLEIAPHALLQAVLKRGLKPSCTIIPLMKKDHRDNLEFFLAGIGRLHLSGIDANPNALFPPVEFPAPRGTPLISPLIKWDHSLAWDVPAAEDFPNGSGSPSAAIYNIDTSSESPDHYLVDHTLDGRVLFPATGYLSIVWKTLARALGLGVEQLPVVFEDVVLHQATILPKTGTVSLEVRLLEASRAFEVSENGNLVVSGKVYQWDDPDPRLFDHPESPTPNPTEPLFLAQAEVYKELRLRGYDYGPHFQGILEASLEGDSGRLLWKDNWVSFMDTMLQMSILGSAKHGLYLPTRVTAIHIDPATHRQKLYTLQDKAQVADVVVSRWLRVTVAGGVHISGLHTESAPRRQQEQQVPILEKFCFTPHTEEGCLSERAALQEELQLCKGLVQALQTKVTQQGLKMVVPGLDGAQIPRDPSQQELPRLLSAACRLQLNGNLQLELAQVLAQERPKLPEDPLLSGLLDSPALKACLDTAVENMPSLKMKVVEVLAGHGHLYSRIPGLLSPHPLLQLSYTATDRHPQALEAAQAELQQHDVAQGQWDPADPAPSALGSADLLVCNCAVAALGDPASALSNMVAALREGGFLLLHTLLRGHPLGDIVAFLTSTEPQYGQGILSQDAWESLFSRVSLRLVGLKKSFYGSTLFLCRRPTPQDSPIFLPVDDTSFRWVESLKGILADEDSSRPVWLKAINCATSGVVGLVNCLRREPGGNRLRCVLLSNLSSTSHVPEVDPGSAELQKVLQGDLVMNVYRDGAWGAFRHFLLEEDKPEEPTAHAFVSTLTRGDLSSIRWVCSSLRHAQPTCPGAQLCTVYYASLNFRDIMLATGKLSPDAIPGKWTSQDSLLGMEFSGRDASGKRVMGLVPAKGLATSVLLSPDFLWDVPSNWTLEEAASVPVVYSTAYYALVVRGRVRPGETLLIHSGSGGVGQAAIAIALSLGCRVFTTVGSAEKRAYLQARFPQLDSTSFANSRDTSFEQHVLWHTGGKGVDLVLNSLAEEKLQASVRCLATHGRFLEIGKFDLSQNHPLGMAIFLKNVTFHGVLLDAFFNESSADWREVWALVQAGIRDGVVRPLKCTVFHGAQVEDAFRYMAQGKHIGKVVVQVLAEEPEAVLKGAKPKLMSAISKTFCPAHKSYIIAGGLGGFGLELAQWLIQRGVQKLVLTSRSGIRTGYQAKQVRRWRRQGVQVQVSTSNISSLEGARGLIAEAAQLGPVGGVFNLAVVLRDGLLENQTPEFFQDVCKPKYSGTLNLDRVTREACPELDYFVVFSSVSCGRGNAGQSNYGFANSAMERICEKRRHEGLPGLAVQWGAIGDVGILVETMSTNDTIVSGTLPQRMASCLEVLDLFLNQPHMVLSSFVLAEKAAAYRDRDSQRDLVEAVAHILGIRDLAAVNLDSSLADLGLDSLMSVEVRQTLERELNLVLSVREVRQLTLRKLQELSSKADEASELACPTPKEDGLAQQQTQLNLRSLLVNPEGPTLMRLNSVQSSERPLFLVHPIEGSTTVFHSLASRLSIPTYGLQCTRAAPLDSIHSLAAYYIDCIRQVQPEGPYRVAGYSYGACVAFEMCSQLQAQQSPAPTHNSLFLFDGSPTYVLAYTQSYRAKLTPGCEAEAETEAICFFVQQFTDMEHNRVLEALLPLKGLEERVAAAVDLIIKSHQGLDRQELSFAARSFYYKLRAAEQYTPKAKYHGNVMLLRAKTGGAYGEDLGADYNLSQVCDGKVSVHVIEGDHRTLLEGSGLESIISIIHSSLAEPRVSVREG
CaV13 FRET inh: Disruptors of the CACNA1D IQ motif to Ca2+-dependent inactivation inhibitor domain association, primary screening, Förster resonance energy transfer in intact living …; HEK cells, CFP/YFP FRET ICDI-IQ, plate reader, 10 min; percent FRET-ratio fall versus neutral wells; inhibition, % at 12.3 µM; 340,000 compounds, 0.098% hits; AID 743397;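 active = mean replicate inhibition of at least 30% and at least 1% of replicates passing that level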
Arr AP2 block: human beta-arrestin and AP2 interaction inhibition; FITC-arrestin peptide / GST-AP2 beads, flow cytometry; AP2 beta2 appendage carries R879A mutation; 340,000 compounds, 0.31% hits; inhibition, % at 10 µM; AID 504490;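 active = inhibition above a set limit, near 3 SD of compounds lacking own fluorescence, cut at about 54% in these data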
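Measured by: flow cytometry, FL1 (488/535 nm); Material: AP2 appendage R879A on GSH beads; Evaluation: percent response; Timing: pre-incubation 12 min, peptide binding 1 h, room temperature; Also added: 50 nM FITC-arrestin peptide; Medium: PBS with 0.05% Tween 20 and 0.1% BSA.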
A number is an active result; – = inactive; · = no result given. Shown are actives, neighbours in structure and some others; about 2.9% of the full set was active somewhere.

SMILES	ADAM17 inh	NRP1-CendR mod	ADAM10 inh	FAS-TE inh	CaV13 FRET inh	Arr AP2 block
COCc1cc(N2CCNC[C@@H]2C)ccc1N1CCN(Cc2ccccc2)[C@@H](C)C1	–	·	–	·	–	·
COc1ccc(-c2csc(C(NC(C)=O)c3cccc(F)c3)n2)cn1 (stereo not given)	–	27	–	–	–	·
CC1CN(C(=O)c2ccc(CNS(=O)(=O)c3cccc(Cl)c3)cc2)CC(C)O1 (stereo not given)	–	28	–	–	·	–
Nc1ncnc2c1ncn2[C@@H]1O[C@H](C(=O)N[C@@H](CCc2ccccc2)C(=O)O)[C@@H](O)[C@H]1O	–	·	–	·	–	·
CC(=O)Nc1ccc(NC(=O)c2nc(S(=O)(=O)Cc3ccccc3)ncc2Cl)cc1	–	–	–	–	–	–
Cc1c(NC(=O)C2(c3ccccc3)CCCC2)c(=O)n(-c2ccccc2)n1C	–	–	–	–	–	–
COc1ccc(C2c3c(ncn(Cc4ccco4)c3=N)Oc3ccc4ccccc4c32)cc1 (stereo not given)	–	–	–	–	–	–
Cc1cccc(N(CC(=O)N/N=C/c2cc([N+](=O)[O-])ccc2Cl)S(C)(=O)=O)c1C	·	–	·	51	·	–
Cc1cccc(NC(=O)c2cc(S(=O)(=O)c3ccccc3)ccc2Cl)c1	–	34.1	–	–	–	–
COc1cc2c(cc1OC)-c1cc3ccc(OC)c(OC)c3c[n+]1CC2	–	–	–	–	–	–
Cc1ccc(NC(=O)c2ncn(CCCNCCCc3ccccc3)n2)cc1C	–	33	–	–	–	–
Cc1sc2ncn(CC(=O)N3CCN(c4ccccn4)CC3)c(=O)c2c1S(=O)(=O)N1CCCCC1	–	31.3	–	–	–	–
O=C(COC(=O)C1(c2ccccc2F)CCCC1)NCc1ccc2c(c1)OCO2	–	–	–	–	–	–
CC(Sc1ncccn1)C(=O)NC1(C#N)CCCCC1 (stereo not given)	–	25.7	–	–	–	–
CCCCC(=O)N/N=C/c1sccc1C	–	–	–	–	–	–
CC(=O)/C(=N\Nc1ccccc1Cl)Sc1nnc(-c2ccccc2)n1-c1ccccc1	–	–	–	–	–	–
Fc1ccc(C2=Nc3cccc4cccc(c34)N2)cc1	–	–	–	–	–	–
CC(=O)NC(c1cccc(F)c1)c1nc(-c2cccc(C(F)(F)F)c2)cs1 (stereo not given)	–	25	–	–	–	·
C(=Cc1nc2ccccc2o1)c1ccc2c(c1)OCO2	–	26	–	–	–	·
Cc1c(NC(=O)COC(=O)C2(c3ccc(F)cc3)CCCC2)c(=O)n(-c2ccccc2)n1C	–	22	–	–	–	–
CN1CCN(c2nc3cc(N4CCOCC4)ccc3s2)CC1	–	–	–	–	–	·
O=C(O)CCCC(=O)OCCCc1cc2ccccc2c(=O)o1	–	·	–	·	–	·
CCC[C@H]1[C@@H](NC(=O)c2cccc(C(F)(F)F)c2)CC[C@@]23CCCN2C(=O)CCC[C@@H]13	–	·	–	·	·	·
O=C(C[C@@H]1C/C=C/CC[C@H](Cc2ccc(F)cc2)C(=O)O[C@H](c2ccccc2)CNC1=O)NCCO	–	–	–	–	–	–
COC(=O)c1cc2ccccc2c([N+](=O)[O-])c1O	–	22.7	–	–	–	–
SMILES	ADAM17 inh	NRP1-CendR mod	ADAM10 inh	FAS-TE inh	CaV13 FRET inh	Arr AP2 block
CCOC(=O)N(C)C[C@@H]1OCc2cnnn2CCCC(=O)N([C@H](C)CO)C[C@@H]1C	–	–	–	–	–	·
COc1c2ccc(C(=O)NCc3cc(C(F)(F)F)cc(C(F)(F)F)c3)cc2nn1C	–	28	–	–	–	–
O=S(=O)(C(=CNc1ccccc1)S(=O)(=O)c1ccccc1)c1ccccc1	–	–	–	–	–	–
CC(C)n1c(O)c(N=NC(=O)CNC(=O)Cc2ccc(Cl)cc2)c2ccccc21	–	21.2	–	–	–	–
N=C1C(=O)OCC1c1cc(Cl)ccc1NC(=O)Nc1ccccc1 (stereo not given)	–	39	–	–	–	–
Cc1ccccc1C(=O)N(Cc1ccccn1)CC1CCCO1 (stereo not given)	–	·	–	·	·	·
N/C(=N\c1nc2c(c(=O)[nH]1)CCCC2)Nc1ccccc1	–	–	–	–	–	–
CCn1cc(-c2ccnc3cc(C(=O)O)nn23)c(C)n1	–	31.7	–	–	–	–
Cc1cc(=S)cc(C)n1CCCO	–	31.7	–	–	–	–
CCC(C)(C)C(=O)Nc1ccc(C(N)=O)cc1	–	–	–	–	–	–

Screening results as filed in PubChem BioAssay.
